# ARFGAP1 inh – inhibitors of rat ARFGAP1. Q62848. Arfgap1-stimulated ARF1 GTP hydrolysis, GDP FP detection. inhibition, % at 16.5 µM. hit rate 0.26% among 360,000;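 active = inhibition above a per-plate limit, mean inhibition of low control wells plus 3 SD, cut at about 25% in these data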
# Target sequence (Q62848 1-136 limits assumed): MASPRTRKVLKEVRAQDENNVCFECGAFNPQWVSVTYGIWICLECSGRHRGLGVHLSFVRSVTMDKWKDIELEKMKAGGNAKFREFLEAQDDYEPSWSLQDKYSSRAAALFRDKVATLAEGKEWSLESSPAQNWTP
#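 Assay system: Rat Arfgap1 GAP domain (His6, aa 1-136), purified enzyme | Buffer or medium: HEPES 25 mM pH 7.5, NaCl 150 mM, MgCl2, DTT | Schedule: GTP hydrolysis reaction 2 h at 25 °C | Signal: FP of antibody-bound GDP Alexa 633 tracer, ex 620/em 688 nm | Measure: Percent inhibition of Arfgap1-stimulated GTP hydrolysis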
# ASAP1 GAP inh – blocks human ASAP1-stimulated Arf1 GTP hydrolysis; Q9ULH1; GDP FP detection; inhibition, % at 16.5 µM; hit rate 0.19% among 360,000; AID 624377; in the data active = inhibition above about 25%
# PP5 inh – inhibitors of human protein phosphatase 5 (PP5). hit rate 0.18% among 320,000. AID 1987. inhibition, % at 6.7 µM. purified PP5c, OMFP substrate fluorescence. P53041;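 active = inhibition above the campaign's mean inhibition across all tested compounds plus 3 SD, cut at about 9.5% in these data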
# PKD1 inh – blocks activity of human protein kinase D1; Q15139; PKD1 kinase fluorescence polarization assay; AID 797; inhibition, % (test concentration not listed); hit rate 0.056% among 200,000; in the data active = inhibition above about 50%
# ARFGAP1 inh conf – rat ARFGAP1 inhibition, confirmed; shares compounds with ARFGAP1 inh; ARFGAP1-stimulated ARF1 GTP hydrolysis, GDP tracer FP; inhibition, % at 16.5 µM; hit rate 30% among 890;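 active = average inhibition over triplicates above the hit cutoff set in the earlier primary screen, cut at about 25% in these data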
# Target sequence (Q62848 whole entry, looked up): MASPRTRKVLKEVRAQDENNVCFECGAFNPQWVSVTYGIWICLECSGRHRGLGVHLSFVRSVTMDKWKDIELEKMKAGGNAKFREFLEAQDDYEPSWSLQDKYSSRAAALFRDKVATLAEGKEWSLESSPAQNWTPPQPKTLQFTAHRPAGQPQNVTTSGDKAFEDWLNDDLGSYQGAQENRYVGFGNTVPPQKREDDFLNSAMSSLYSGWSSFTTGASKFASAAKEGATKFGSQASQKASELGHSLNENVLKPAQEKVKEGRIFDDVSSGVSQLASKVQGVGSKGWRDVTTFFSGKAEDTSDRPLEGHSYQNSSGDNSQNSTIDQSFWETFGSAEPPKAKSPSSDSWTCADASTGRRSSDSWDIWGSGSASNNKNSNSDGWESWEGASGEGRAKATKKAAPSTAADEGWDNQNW
# Hits are given with their value; n = inactive; x = no result given; + = active, no number. Compounds with a hit are over-represented: about 0.54% of the library has one in this group of screens.
SMILES,ARFGAP1 inh,ASAP1 GAP inh,PP5 inh,PKD1 inh,ARFGAP1 inh conf
CS(=O)(=O)N1CCN(C(=O)COc2ccccc2)CC1,25,n,n,n,n
Cc1ccc(N2C(=O)CC(Sc3nc(C)cc(C)n3)C2=O)cc1 (stereo unspecified),24.9,n,n,x,n
CN1CCN(c2ccc(Cl)cc2NC(=O)c2cccc(S(=O)(=O)N(C)C)c2)CC1,n,n,n,n,x
CCOC(=O)c1cccc(Nc2nc(-c3cccnc3)nc3ccccc23)c1,n,n,n,n,x
Nn1cnnc1N/N=C\c1ccc(-c2ccccc2[N+](=O)[O-])o1,27,n,x,n,n
COC(=O)c1ccc(Nc2nc(-c3ccncc3)nc3ccccc23)cc1,34,n,n,x,34
Nc1cccc(C(=O)Nc2ccc3nc(-c4cccnc4)[nH]c3c2)c1,29,n,n,n,n
O=C(NCc1ccccc1)C(c1ccncc1)n1c(=O)c(-c2cc3ccccc3[nH]2)nc2ccccc21 (stereo unspecified),25,n,x,x,n
O=C(NC1CCCC1)C(c1ccco1)N1CCC(O)(c2ccc(Cl)cc2)CC1 (stereo unspecified),n,n,x,x,x
CC(C)C(=O)Nc1cc2c3c(c1)CCC(=O)N3CCC2,25.1,n,n,x,n
OCC1(Cc2cccc(F)c2)CCN(Cc2ccc3cccc(F)c3n2)CC1,24.8,n,n,n,n
COC(=O)c1cccc(Nc2nc(-c3cccnc3)nc3ccccc23)c1,43,n,n,x,53
CCCCOc1ccc(/C=C/C(=O)Nc2ccc(C(N)=O)cc2)cc1,n,n,n,n,x
Nc1ccc(Sc2ccccc2)nc1,n,n,n,x,x
O=C(N/N=C/c1cccc([N+](=O)[O-])c1)c1ccc(COc2ccccc2-c2ccccc2)cc1,35,n,n,n,n
Oc1ccc(NC(=S)N=Nc2c(O)[nH]c3ccc(Br)cc23)cc1,29.0,n,x,n,n
O=C(O)C1=C[C@@H](O)[C@@H](O)[C@H](O)C1,35.9,n,x,x,n
Cn1c(SCc2cccc(F)c2)nnc1-c1ccccn1,n,n,n,n,x
O=C(N/N=C/c1ccccn1)c1cc(-c2ccc3ccccc3c2)n[nH]1,29.4,n,n,n,100.5
Cc1sc2nc(SCC(=O)N3CC(C)OC(C)C3)n(C)c(=O)c2c1C (stereo unspecified),25.6,n,n,x,n
CCCCN(CCCC)CCCNC(=O)Cn1cc(C)c(=O)[nH]c1=O,n,n,x,x,x
CN1CCN(c2ccc(Cl)cc2NC(=O)/C=C/c2cccc(F)c2)CC1,30.5,n,n,n,n
CC1(C)CC(=O)C=C(c2n[nH]nc2-c2ccccc2)C1,n,n,x,x,x
CC1(C)CC(=O)C=C(NCCN2CCN(C(=O)Nc3ccc(Cl)cc3)CC2)C1,32.8,n,n,n,n
C=CCN1C[C@@H](COCc2ccccc2)OCCS1(=O)=O,n,n,x,x,x
SMILES,ARFGAP1 inh,ASAP1 GAP inh,PP5 inh,PKD1 inh,ARFGAP1 inh conf
CCOC(=O)c1ccc(NC(=S)N(CCCN2CCCC2)Cc2cccs2)cc1,24.8,n,n,n,n
O=C(Cc1ccccc1)N/N=C/c1ccc(-c2ccc([N+](=O)[O-])cc2)o1,n,n,n,n,x
COCC(C)n1c(C)cc(C(=O)CN2c3cccc4cccc(c34)S2(=O)=O)c1C (stereo unspecified),29,n,n,x,26
Cc1cc(Br)cn2c(Cc3ccccc3)c(C3CCCCC3)nc12,155,n,x,x,n
COC(=O)[C@]12C[C@H](CC(=O)NCc3ccc(C)o3)C(=O)N(Cc3ccccc3)C1=C[C@H](C1CCCC1)O[C@@H]2C,n,n,x,x,x
O=C(O)c1nnn(-c2ccc(F)cc2F)c1-c1ccccc1,n,n,n,x,x
CC(=O)NCCc1ccc(S(=O)(=O)Nc2ccc(NC(=O)c3ccc(F)cc3)cc2)cc1,28.9,n,n,x,n
O=S(=O)(CS(=O)(=O)c1ccccc1Br)c1ccccc1Br,n,n,x,x,x
CCCN(CCC)C(=O)CC(c1ccccc1)c1ccc(C)cc1O (stereo unspecified),n,n,n,n,x
COC(=O)C[C@@H]1CC[C@@H](NS(=O)(=O)c2ccccc2OC)[C@@H](CO)O1,n,n,x,x,x
Clc1ccc(-c2nc3c4ccccc4ccn3c2Cc2ccsc2)cc1,n,n,x,x,x
CC(=O)Nc1ccc(S(=O)(=O)NCCC(=O)NCCc2ccc(F)cc2)cc1,n,n,n,n,x
OC(c1ccc(-c2ccccc2)cc1)c1ncc(-c2ccc(C(F)(F)F)cc2)[nH]1 (stereo unspecified),39.3,n,x,x,n
CCOC(=O)CSc1nc2sc(C)c(C)c2c(=O)n1C,n,n,n,n,x
CCCC(=O)N1CCCC1(C)C(=O)Nc1ccc(-n2cccc2)cc1 (stereo unspecified),24.6,n,x,x,n
COc1cccc(CC2(CO)CCN(Cc3ccc4cccc(F)c4n3)CC2)c1,n,n,n,n,x
CNC(=O)c1c(NC(=O)c2ccc(S(=O)(=O)N3CC(C)OC(C)C3)cc2)sc2c1CCN(C(C)C)C2 (stereo unspecified),26,n,n,x,n
Cc1cc(C)c2nc(C)cc(N/N=C/c3ccc(O)cc3)c2c1,26,n,n,x,40
O=C(CCc1ccc(O)cc1)c1c(O)cc(O)cc1O,n,n,n,x,x
CCN1CCN(c2c(S(=O)(=O)c3ccc(Cl)cc3)cnc3ccccc23)CC1,n,n,x,x,x
CCc1cc2c(nc1CC)CCCN2S(=O)(=O)c1cccs1,n,n,x,x,x
Clc1ccccc1OCCCCN1CCCCC1,n,n,n,x,x
CCOC(=O)Cc1csc(NC(=O)CN2C(=O)c3ccccc3S2(=O)=O)n1,33.0,n,n,n,n
COC(=O)c1cc(S(=O)(=O)NCC2CCN(C(=O)C(=O)c3cc4ccccc4o3)CC2)cs1,n,n,x,x,x
COc1ccccc1NC(=O)Cc1csc(NC(=S)Nc2ccc(C)cc2)n1,27.5,n,n,n,n
SMILES,ARFGAP1 inh,ASAP1 GAP inh,PP5 inh,PKD1 inh,ARFGAP1 inh conf
CC(C)CCC(CCNCc1ccccn1)c1ccc(Cl)cc1 (stereo unspecified),30.9,n,n,x,n
COC(=O)C1=C(C)N(Cc2cccc(C(F)(F)F)c2)C(=NCc2ccccc2C(F)(F)F)NC1c1cccc(F)c1 (stereo unspecified),26.5,n,x,x,n
Cc1ccnc(Nc2ccc(CCO)cc2)n1,27,n,x,x,n
Cc1cccc(-c2n[nH]nc2C2=CC(=O)CC(C)(C)C2)c1,42,n,x,x,n
Cc1ccc(S(=O)(=O)N2CCC(=O)N(CCOC(=O)Nc3ccc(C)c(C)c3)CC2)cc1,35,n,n,n,n
CCCN1CCN(C(=O)Cn2ncc3c([nH]c4ccc(C)cc43)c2=O)CC1,n,n,n,x,x
Cc1ccc(Cc2c(C3CCCCC3)nc3c(C)cc(Br)cn23)cc1,n,n,x,x,x
